We go through one molecule from ChEMBL document CHEMBL1949512, “RO4383596, an orally active KDR, FGFR, and PDGFR inhibitor: synthesis and biological evaluation” (Bioorg Med Chem, 2005).

The nature of data set [1]: Volume of distribution at steady state in athymic nude mouse at 10 mg/kg, iv. The format is ADME, organism-based. The arrangement: dose 10 mg/kg, route intravenous. The following applies: in vivo, read-out: Vdss. An outline of the steps: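 Athymic nude mice given single 10 mg/kg iv dose in 2% DMA, 10% PEG400, 88% of 40% HPBCD in water, 0.2 mL. Blood at 1, 5, 15, 30 min and 1, 2, 4, 8, 16, 24 h; EDTA plasma, LC-MS/MS. Composite Vdss by non-compartmental analysis.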

The target in data set [2] is Protein kinase C alpha type (Homo sapiens, UniProt P17252). The experiment in a line: Inhibition of PKCalpha by IMAP assay. An outline of the steps:
(§1)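 IMAP fluorescence-polarization assay, in which phosphorylated fluorescent peptide substrates bind immobilized metal beads. Reactions ran at ATP three times Km.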

Data set [3] is described as follows: Clearance in Wistar rat at 5 mg/kg, iv. The format is ADME, organism-based. Details: dose 5 mg/kg, route intravenous. The following applies: in vivo. An outline of the steps: (§2)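 Wistar rats received one dose, either iv 5 mg/kg via femoral arterial catheter (2% DMA/10% PEG400/88% of 40% HPBCD) or po 50 mg/kg (2% Klucel LF/0.1% Tween 80). Blood came from an implanted jugular catheter, up to 24 h (iv) or 48 h (po), into EDTA. Plasma LC-MS/MS; individual non-compartmental parameters were averaged.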

A short description of data set [4]: AUC in Wistar rat at 50 mg/kg, po. The class given is ADME, organism-based. The conditions noted are these: plasma. Details: dose 50 mg/kg, route oral. An outline of the steps: as §2
Data set [5] addresses T1, Serine/threonine-protein kinase Sgk1 (Homo sapiens, UniProt O00141).
T1 sequence (O00141 whole entry): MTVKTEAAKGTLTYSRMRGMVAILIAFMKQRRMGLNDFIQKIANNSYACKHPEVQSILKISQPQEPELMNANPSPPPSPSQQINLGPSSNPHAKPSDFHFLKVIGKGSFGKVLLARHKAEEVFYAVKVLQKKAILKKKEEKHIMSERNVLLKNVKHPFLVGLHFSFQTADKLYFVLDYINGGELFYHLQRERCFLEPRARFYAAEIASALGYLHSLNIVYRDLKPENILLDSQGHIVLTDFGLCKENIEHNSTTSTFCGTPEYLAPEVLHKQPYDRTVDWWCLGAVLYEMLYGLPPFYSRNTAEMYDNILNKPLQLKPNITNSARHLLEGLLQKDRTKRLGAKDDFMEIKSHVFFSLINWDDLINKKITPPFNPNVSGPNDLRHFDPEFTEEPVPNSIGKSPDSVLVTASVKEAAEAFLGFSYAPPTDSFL
The experiment in a line: Inhibition of SGK.

Data set [6] concerns the target Epidermal growth factor receptor (Homo sapiens, UniProt P00533). The experiment in a line: Inhibition of human recombinant His-tagged intracellular domain of EGFR using biotin-EEEEYFELV as substrate by HTRF assay. On the technique in general: TR-FRET usually uses a lanthanide donor and a delayed reading to cut background.
Data set [7] deals with Mus musculus. In words: Antiangiogenic activity in C57/BL6 mouse cornea assessed as inhibition of VEGF-induced angiogenesis at 25 mg/kg, po bid for 7 days by corneal pocket assay relative to control. The format is functional. The conditions noted are these: 168 h. An outline of the steps: (§3)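 VEGF-impregnated pellets were implanted in corneas of female C57/BL6 mice aged 5–7 weeks. Oral twice-daily dosing started the same day and ran 7 days. The area of vascularization was then quantitated relative to animals given vehicle (2% Klucel LF, 0.1% Tween 80 in water).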

Data set [8] relates to Mus musculus. The experiment in a line: Antiangiogenic activity in C57/BL6 mouse cornea assessed as inhibition of VEGF-induced angiogenesis at 50 mg/kg, po bid for 7 days by corneal pocket assay relative to control. The format is functional. The following applies: 168 h. An outline of the steps:
as §3

In data set [9] the target is Cyclin-dependent kinase 1/cyclin B1 (Homo sapiens, UniProt P06493). In words: Inhibition of CDK1/cyclin B by IMAP assay. The format is protein-complex assay. An outline of the steps: as §1
Data set [10] deals with Fibroblast growth factor receptor (Homo sapiens, UniProt P22607+P11362+P22455+P21802). The experiment in a line: Inhibition of human recombinant GST-tagged intracellular domain of FGFR using biotin-EEEEYFELV as substrate by HTRF assay.
Data set [11] relates to Mus musculus. In words: Antiangiogenic activity in C57/BL6 mouse cornea assessed as inhibition of bFGF-induced angiogenesis at 50 mg/kg, po bid for 5 days by corneal pocket assay relative to control. The class given is functional. The following applies: 120 h. An outline of the steps: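 bFGF-impregnated pellets were implanted in corneas of female C57/BL6 mice aged 5–7 weeks. Oral dosing twice daily began the same day for 5 days. The neovascularized area was quantitated against vehicle-treated animals (2% Klucel LF, 0.1% Tween 80 in water).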

The next data set has as its system RKO. The experiment in a line: Antiproliferative activity against human RKO cells.
For data set [12], the system named is Mus musculus. In words: Antiangiogenic activity in C57/BL6 mouse cornea assessed as inhibition of VEGF-induced angiogenesis at 100 mg/kg, po bid for 7 days by corneal pocket assay relative to control. The following applies: 168 h. The format is functional. An outline of the steps:
as §3

The nature of data set [13]: Tmax in athymic nude mouse at 50 mg/kg, po. The class given is ADME, organism-based. The arrangement: dose 50 mg/kg, route oral. The conditions noted are these: in vivo. An outline of the steps: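 Athymic nude mice, single oral dose 50 mg/kg in 2% Klucel LF, 0.1% Tween 80 in water, 0.2 mL. Retro-orbital or terminal cardiac blood at 5, 15, 30 min and 1, 2, 4, 8, 16, 24 h; EDTA plasma by LC-MS/MS. Composite parameters; Tmax read from mean concentration–time profile.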

Data set [14] can be described thus: AUC in athymic nude mouse at 10 mg/kg, iv. The class given is ADME, organism-based. The arrangement: dose 10 mg/kg, route intravenous. The conditions noted are these: plasma. An outline of the steps:
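Athymic nude mice received one dose, either iv 10 mg/kg in 2% DMA/10% PEG400/88% of 40% HPBCD in water, or po 50 mg/kg in 2% Klucel LF/0.1% Tween 80. Retro-orbital or terminal cardiac blood was drawn from 1 min (iv) or 5 min (po) to 24 h into EDTA. Plasma was analysed by LC-MS/MS. Composite parameters were obtained by non-compartmental analysis, with AUC extrapolated to infinity.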

Chain of Cyclin-dependent kinase 1/cyclin B1 (P06493 whole entry, the tested form may be a part): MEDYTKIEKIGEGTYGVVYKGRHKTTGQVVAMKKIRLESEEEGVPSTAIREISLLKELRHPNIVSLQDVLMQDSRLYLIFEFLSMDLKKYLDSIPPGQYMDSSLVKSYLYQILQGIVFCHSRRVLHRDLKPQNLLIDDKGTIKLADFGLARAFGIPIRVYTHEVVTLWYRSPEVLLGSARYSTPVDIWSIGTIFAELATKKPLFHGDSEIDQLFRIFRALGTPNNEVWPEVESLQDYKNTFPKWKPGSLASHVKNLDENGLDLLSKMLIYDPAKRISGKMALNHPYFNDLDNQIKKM
Chain of Cyclin-dependent kinase 1/cyclin B1 (P14635 whole entry, further chain, the tested form may be a part): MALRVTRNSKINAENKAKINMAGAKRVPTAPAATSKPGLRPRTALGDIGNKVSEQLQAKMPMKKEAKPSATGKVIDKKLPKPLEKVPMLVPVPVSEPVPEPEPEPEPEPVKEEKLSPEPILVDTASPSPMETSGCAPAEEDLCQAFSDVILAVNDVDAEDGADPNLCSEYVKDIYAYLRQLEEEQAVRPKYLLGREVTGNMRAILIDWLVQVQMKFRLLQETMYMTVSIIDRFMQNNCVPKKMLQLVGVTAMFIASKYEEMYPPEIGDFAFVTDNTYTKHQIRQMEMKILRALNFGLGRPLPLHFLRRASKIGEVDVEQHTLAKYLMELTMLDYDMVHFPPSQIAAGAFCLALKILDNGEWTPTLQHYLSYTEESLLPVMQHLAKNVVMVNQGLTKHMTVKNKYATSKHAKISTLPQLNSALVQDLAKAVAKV
Chain of Epidermal growth factor receptor (P00533 whole entry, the tested form may be a part): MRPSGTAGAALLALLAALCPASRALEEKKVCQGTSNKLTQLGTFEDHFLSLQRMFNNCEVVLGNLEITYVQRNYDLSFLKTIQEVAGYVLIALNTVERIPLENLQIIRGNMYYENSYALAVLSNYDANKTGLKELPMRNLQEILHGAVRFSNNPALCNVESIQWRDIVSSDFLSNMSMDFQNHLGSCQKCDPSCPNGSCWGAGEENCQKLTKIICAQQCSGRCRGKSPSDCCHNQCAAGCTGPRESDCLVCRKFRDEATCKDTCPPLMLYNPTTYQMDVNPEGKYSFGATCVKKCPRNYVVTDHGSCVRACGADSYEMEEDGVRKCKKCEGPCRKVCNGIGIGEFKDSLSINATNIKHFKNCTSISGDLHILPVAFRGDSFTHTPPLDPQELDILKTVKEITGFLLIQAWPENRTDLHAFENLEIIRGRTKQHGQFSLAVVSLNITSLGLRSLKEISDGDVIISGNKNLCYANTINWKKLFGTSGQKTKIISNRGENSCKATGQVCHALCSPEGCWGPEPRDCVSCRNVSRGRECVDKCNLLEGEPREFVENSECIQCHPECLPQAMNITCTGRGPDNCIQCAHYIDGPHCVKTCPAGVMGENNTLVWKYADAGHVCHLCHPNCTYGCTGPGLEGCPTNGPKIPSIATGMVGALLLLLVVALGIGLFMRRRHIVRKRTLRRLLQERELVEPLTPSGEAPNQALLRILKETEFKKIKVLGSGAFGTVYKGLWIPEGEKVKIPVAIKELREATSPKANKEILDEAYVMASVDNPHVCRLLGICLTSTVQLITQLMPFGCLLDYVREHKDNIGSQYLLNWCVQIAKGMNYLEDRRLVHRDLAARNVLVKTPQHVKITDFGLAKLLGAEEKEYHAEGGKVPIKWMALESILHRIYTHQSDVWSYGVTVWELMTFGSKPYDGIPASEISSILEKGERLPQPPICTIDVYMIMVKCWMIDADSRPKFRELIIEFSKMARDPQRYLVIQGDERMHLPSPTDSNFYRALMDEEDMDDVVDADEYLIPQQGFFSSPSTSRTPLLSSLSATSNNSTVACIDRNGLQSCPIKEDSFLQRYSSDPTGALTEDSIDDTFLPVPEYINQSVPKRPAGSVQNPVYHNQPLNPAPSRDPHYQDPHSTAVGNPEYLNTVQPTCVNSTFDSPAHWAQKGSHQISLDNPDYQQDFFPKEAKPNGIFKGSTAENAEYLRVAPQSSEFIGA

Broadly, the IC50 is the concentration at which inhibition is half-maximal. The clearance is a measure of how efficiently the substance is removed, as volume per time. What is called AUC is the area under the concentration-time curve, a measure of exposure. Higher therefore signals more exposure. As a reminder, the inhibition in vivo is the relative decrease from the control value, in per cent. The term Tmax denotes the time at which the peak concentration occurs. Consider `COc1ccc(N2Cc3cnc(Nc4ccccc4)nc3N([C@@H]3CC[C@@H](O)C3)C2=O)cc1` (racemic), for which the Vd in [1] turned out to be 1.9 L/kg. Further, the IC50 in data set [2] was more than 125000 nM; in data set [5], more than 125000 nM; in data set [6], 310 nM; in [9], more than 125000 nM; in data set [10], 29 nM; with RKO, 2300 nM. In data set [3], this molecule displayed a clearance of 23.1 mL/min/kg. Further, the figures for the AUC in data set [4] and in [14] were 26500 ng·h/mL and 11100 ng·h/mL, respectively. In the data set on Mus musculus [7], the inhibition in vivo at 25 mg/kg was 81%. Moreover, the inhibition in vivo at 50 mg/kg worked out at 91% in the data set with Mus musculus [8] and 80% in the data set on Mus musculus [11]. The inhibition in vivo at 100 mg/kg with Mus musculus [12] stood at 99%. The Tmax in [13] is 15 min.
